# Columns and labels:
# HT-29 = assay: Cytotoxicity against human HT-29 cells after 48 hrs by SRB assay; assay type: functional; settings: HT-29, 48 h
# In short: (§1)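 NCI 60-cell-line screen. Cells preincubated 24 h at 37 °C, 5% CO2; time-zero plates TCA-fixed. Compounds dissolved in DMSO and tested at five concentrations (100, 10, 1.0, 0.1, 0.01 µM) for 48 h continuous exposure. Adherent cells fixed with cold TCA (10% final), then SRB stained; absorbance at 515 nm. GI50, TGI and LC50 calculated from growth relative to time-zero and untreated controls.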
# SK-MEL-28 = assay: Cytotoxicity against human SK-MEL-28 cells after 48 hrs by SRB assay; assay type: functional; settings: SK-MEL-28, 48 h; for CC50: read-out: LC50 (the source's name); in short: as §1
# SK-OV-3 = assay: Cytotoxicity against human SKOV3 cells after 48 hrs by SRB assay; assay type: functional; settings: SK-OV-3, 48 h; in short: as §1
# K562 = assay: Cytotoxicity against human K562 cells after 48 hrs by SRB assay; assay type: functional; settings: K562, 48 h; in short: as §1
# A498 = assay: Cytotoxicity against human A498 cells after 48 hrs by SRB assay; assay type: functional; settings: A498, 48 h; for CC50: read-out: LC50 (the source's name); in short: as §1
# CAKI-1 = assay: Cytotoxicity against human Caki1 cells after 48 hrs by SRB assay; assay type: functional; settings: CAKI-1, 48 h; in short: as §1
# HCT-15 = assay: Cytotoxicity against human HCT15 cells after 48 hrs by SRB assay; assay type: functional; settings: HCT-15, 48 h; in short: as §1
# 786-0 = assay: Cytotoxicity against human 786-0 cells after 48 hrs by SRB assay; assay type: functional; settings: 786-0, 48 h; in short: as §1
# PC-3 = assay: Cytotoxicity against human PC3 cells after 48 hrs by SRB assay; assay type: functional; settings: PC-3, 48 h; in short: as §1
# KM12 = assay: Cytotoxicity against human KM12 cells after 48 hrs by SRB assay; assay type: functional; settings: KM12, 48 h; in short: as §1
# IGROV-1 = assay: Cytotoxicity against human IGROV1 cells after 48 hrs by SRB assay; assay type: functional; settings: IGROV-1, 48 h; in short: as §1
# SK-MEL-5 = assay: Cytotoxicity against human SK-MEL-5 cells after 48 hrs by SRB assay; assay type: functional; settings: SK-MEL-5, 48 h; in short: as §1
# MDA-MB-468 = assay: Cytotoxicity against human MDA-MB-468 cells after 48 hrs by SRB assay; assay type: functional; settings: MDA-MB-468, 48 h; in short: as §1
# HCT-116 = assay: Cytotoxicity against human HCT116 cells after 48 hrs by SRB assay; assay type: functional; settings: HCT-116, 48 h; in short: as §1
# Malme-3M = assay: Cytotoxicity against human MALME-3M cells after 48 hrs by SRB assay; assay type: functional; in short: as §1
# SF-295 = assay: Cytotoxicity against human SF295 cells after 48 hrs by SRB assay; assay type: functional; settings: SF-295, 48 h; in short: as §1
# NCI/ADR-RES = assay: Cytotoxicity against human NCI/ADR-RES cells after 48 hrs by SRB assay; assay type: functional; settings: for CC50: read-out: LC50 (the source's name); in short: as §1
# M14 = assay: Cytotoxicity against human M14 cells after 48 hrs by SRB assay; assay type: functional; settings: M14, 48 h; for CC50: read-out: LC50 (the source's name); in short: as §1
# SR = assay: Cytotoxicity against human SR cells after 48 hrs by SRB assay; assay type: functional
# In short: (§2)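 NCI 60-cell screen. Cells grew 24 h (37 °C, 5% CO2) before compound was added. Compounds were in DMSO and diluted in medium with gentamicin, then tested at five levels (100, 10, 1.0, 0.1, 0.01 µM) with 48 h continuous exposure. Adherent cells were fixed with TCA (10% final) and stained with 0.4% SRB, absorbance read at 515 nm. A time-zero plate was included. LC50 is the concentration giving 50% loss of protein relative to time zero.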
# LOX IMVI = assay: Cytotoxicity against human LOXIMVI cells after 48 hrs by SRB assay; assay type: functional; in short: as §1
# U-251 = assay: Cytotoxicity against human U251 cells after 48 hrs by SRB assay; assay type: functional; settings: U-251, 48 h; for CC50: read-out: LC50 (the source's name); in short: as §2
# BT-549 = assay: Cytotoxicity against human BT549 cells after 48 hrs by SRB assay; assay type: functional; settings: BT-549, 48 h; in short: as §1
# OVCAR-8 = assay: Cytotoxicity against human OVCAR8 cells after 48 hrs by SRB assay; assay type: functional; settings: OVCAR-8, 48 h; in short: as §1
# MOLT-4 = assay: Cytotoxicity against human MOLT4 cells after 48 hrs by SRB assay; assay type: functional; settings: MOLT-4, 48 h; in short: as §1
# COLO 205 = assay: Cytotoxicity against human COLO205 cells after 48 hrs by SRB assay; assay type: functional; settings: COLO 205, 48 h; in short: as §1
# [1] = Toxicity in RBC (unknown origin) assessed as hemolysis after 48 hrs at 20 to 80 ug/ml by spectrophotometry; assay type: cell-based, Erythrocyte; settings: red blood cells (RBC); read-out: Activity
# In short: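 Red blood cells at 5% hematocrit in RPMI 1640 exposed to 20, 40 and 80 µg/mL for 48 h at 37 °C; free hemoglobin read spectrophotometrically at 542 nm.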
smiles,measurement,setting,value
COc1ccc(C2CC(c3cccc(Nc4ccnc5cc(Cl)ccc45)c3)=NN2C=O)cc1 (stereo unspecified),GI50,HT-29,0.34 µM
same,LC50,HT-29,> 100 µM
same,GI50,SK-MEL-28,0.96 µM
same,CC50,SK-MEL-28,> 100 µM
same,GI50,SK-OV-3,0.7 µM
same,LC50 (concentration killing 50% of cells),SK-OV-3,> 100 µM
same,GI50,K562,0.29 µM
same,LC50 (concentration killing 50% of cells),K562,> 100 µM
same,GI50,A498,0.26 µM
same,CC50,A498,> 100 µM
same,GI50,CAKI-1,0.33 µM
same,LC50,CAKI-1,100 µM
same,GI50,HCT-15,0.44 µM
same,LC50 (concentration killing 50% of cells relative to time zero),HCT-15,> 100 µM
same,GI50,786-0,0.53 µM
same,LC50,786-0,> 100 µM
same,GI50,PC-3,0.85 µM
same,LC50,PC-3,> 100 µM
same,GI50,KM12,0.44 µM
same,LC50 (concentration killing 50% of cells),KM12,> 100 µM
same,GI50,IGROV-1,1.44 µM
same,LC50 (concentration killing 50% of cells relative to time zero),IGROV-1,> 100 µM
same,GI50,SK-MEL-5,0.41 µM
same,LC50 (concentration killing 50% of cells present at time zero),SK-MEL-5,> 100 µM
same,GI50,MDA-MB-468,0.21 µM
same,LC50,MDA-MB-468,> 100 µM
same,GI50,HCT-116,0.38 µM
same,LC50,HCT-116,38.1 µM
same,GI50,Malme-3M,0.74 µM
same,LC50,Malme-3M,> 100 µM
same,GI50,SF-295,0.32 µM
same,LC50,SF-295,> 100 µM
same,GI50,NCI/ADR-RES,0.35 µM
same,CC50,NCI/ADR-RES,> 100 µM
same,GI50,M14,0.4 µM
same,CC50,M14,> 100 µM
same,GI50,SR,0.24 µM
same,LC50,SR,> 100 µM
same,GI50,LOX IMVI,0.58 µM
same,LC50,LOX IMVI,6.7 µM
same,GI50,U-251,0.45 µM
same,CC50,U-251,41.8 µM
same,GI50,BT-549,0.45 µM
same,LC50 (50% net cell kill vs time zero),BT-549,55.6 µM
same,GI50,OVCAR-8,0.95 µM
same,LC50 (50% net cell kill),OVCAR-8,> 100 µM
same,GI50,MOLT-4,0.49 µM
same,LC50,MOLT-4,> 100 µM
same,GI50,COLO 205,0.45 µM
same,LC50,COLO 205,13.9 µM
COc1cc(C2CC(c3cccc(Nc4ccnc5cc(Cl)ccc45)c3)=NN2C=O)cc(OC)c1OC (stereo unspecified),GI50,HT-29,0.4 µM
same,LC50,HT-29,4.99 µM
same,GI50,SK-MEL-28,1.02 µM
same,CC50,SK-MEL-28,97.1 µM
same,GI50,SK-OV-3,1.4 µM
same,LC50 (concentration killing 50% of cells),SK-OV-3,> 100 µM
same,GI50,K562,0.43 µM
same,LC50 (concentration killing 50% of cells),K562,> 100 µM
same,GI50,A498,0.29 µM
same,CC50,A498,> 100 µM
same,GI50,CAKI-1,0.55 µM
same,LC50,CAKI-1,12.1 µM
same,GI50,HCT-15,0.55 µM
same,LC50 (concentration killing 50% of cells relative to time zero),HCT-15,> 100 µM
same,GI50,786-0,0.84 µM
same,LC50,786-0,76.3 µM
same,GI50,PC-3,1.46 µM
same,LC50,PC-3,> 100 µM
same,GI50,KM12,0.5 µM
same,LC50 (concentration killing 50% of cells),KM12,> 100 µM
same,GI50,IGROV-1,3.29 µM
same,LC50 (concentration killing 50% of cells relative to time zero),IGROV-1,> 100 µM
same,GI50,SK-MEL-5,0.42 µM
same,LC50 (concentration killing 50% of cells present at time zero),SK-MEL-5,23.5 µM
same,hemolysis at 48 h,[1],3.4%
same,GI50,MDA-MB-468,0.3 µM
same,LC50,MDA-MB-468,23.3 µM
same,GI50,HCT-116,0.4 µM
same,LC50,HCT-116,6.71 µM
same,GI50,Malme-3M,0.81 µM
same,LC50,Malme-3M,> 100 µM
same,GI50,SF-295,0.38 µM
same,LC50,SF-295,> 100 µM
same,GI50,NCI/ADR-RES,1.36 µM
same,CC50,NCI/ADR-RES,> 100 µM
same,GI50,M14,0.35 µM
same,CC50,M14,57.5 µM
same,GI50,SR,0.34 µM
same,LC50,SR,> 100 µM
same,GI50,LOX IMVI,0.71 µM
same,LC50,LOX IMVI,> 100 µM
same,GI50,U-251,0.45 µM
same,CC50,U-251,> 100 µM
same,GI50,BT-549,0.39 µM
same,LC50 (50% net cell kill vs time zero),BT-549,4.61 µM
same,GI50,OVCAR-8,2.06 µM
same,LC50 (50% net cell kill),OVCAR-8,> 100 µM
same,GI50,MOLT-4,0.59 µM
same,LC50,MOLT-4,> 100 µM
same,GI50,COLO 205,0.64 µM
same,LC50,COLO 205,> 100 µM
